Assay results reported in ChEMBL document CHEMBL1154735, “A strategy to minimize reactive metabolite formation: discovery of (S)-4-(1-cyclopropyl-2-methoxyethyl)-6-[6-(difluoromethoxy)-2,5-dimethylpyridin-3-ylamino]-5-oxo-4,5-dihydropyrazine-2-carbonitrile as a potent, orally bioavailable corticotropin-releasing factor-1 receptor antagonist” (J Med Chem, 2009).
Values after ≈ are worked out from the molar mass of the structure shown.

Legend:
[1] = Clearance in Sprague-Dawley rat at 2 mg/kg, iv after 0.17 to 24 hrs by LC/MS/MS analysis; format: ADME, organism-based; set-up: dose 2 mg/kg, route intravenous; conditions: in vivo
[2] = Volume of distribution at steady state in Sprague-Dawley rat at 2 mg/kg, iv after 0.17 to 24 hrs by LC/MS/MS analysis; format: ADME, organism-based; set-up: dose 2 mg/kg, route intravenous; conditions: in vivo, read-out: Vdss
In short: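 Sprague–Dawley rats (n = 3) dosed 2 mg/kg iv in PEG:ethanol 90:10 (v/v) at 1 mL/kg. Plasma stored at –20 °C and quantified by LC/MS/MS after acetonitrile precipitation with internal standard.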

[3] = Half life in Sprague-Dawley rat at 2 mg/kg, iv by LC/MS/MS analysis; format: ADME, organism-based; set-up: dose 2 mg/kg, route intravenous; conditions: in vivo
[4] = Cmax in Sprague-Dawley rat at 10 mg/kg, po dosed as aqueous suspension of 1% polysorbate 80 in 0.5% methylcellulose after 2 to 4 hrs by LC/MS/MS analysis; format: ADME, organism-based; set-up: dose 10 mg/kg, route oral; conditions: in vivo
[5] = Oral bioavailability in Sprague-Dawley rat at 10 mg/kg dosed as aqueous suspension of Labrafil M 1944CS/DMAC/polysorbate 80, 85:10:5 (v/v) after 0.25 to 24 hrs by LC/MS/MS analysis; format: ADME, organism-based; conditions: in vivo
[6] = Octanol-water partition coefficient, log D at pH 7.4; format: physicochemical
In short: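 Partitioning between octanol and water at pH 7.4.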

[7] = Aqueous solubility at pH 1; format: physicochemical
[8] = Dissociation constant, pKa by spectrophotometric titration method; format: physicochemical
In short: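 Spectrophotometric titration over pH 2–11 in varying acetonitrile/water mixtures, extrapolated to 0% cosolvent.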

[9] = Solubility in simulated gastric fluid; format: physicochemical
In short: (§1)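 Solubility measured in simulated gastric fluid and in simulated intestinal fluid (fed state).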

[10] = Solubility in simulated intestinal fluid; format: physicochemical; in short: as §1
[11] = tested on: Liver microsomes; test: Metabolic stability in NADPH-fortified human liver microsomes assessed as GSH adduct formation at 10 uM after 30 mins by HPLC/UV/MS analysis; format: ADME, Microsome; conditions: 0.5 h
In short: (§2)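 Pooled rat or human liver microsomes 1 mg/mL, 10 μM substrate, 100 mM potassium phosphate pH 7.4, 37 °C, started with NADPH-regenerating system (1.3 mM NADP+, 3.3 mM glucose-6-phosphate, 3.3 mM MgCl2, 0.5 U/mL G6PDH); GSH 5 mM in trapping runs. Sampled 0 and 30 min, acetonitrile quench; abundance as UV peak area (330–340 nm) fraction of all drug-related components by HPLC/UV/MS.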

[12] = Metabolic stability in NADPH-fortified rat liver microsomes assessed as parent compound remaining at 10 uM after 30 mins by HPLC/UV/MS analysis; format: ADME, Microsome; conditions: read-out: Stability; in short: as §2
[13] = tested on: Liver microsomes; test: Metabolic stability in NADPH-fortified rat liver microsomes assessed as GSH adduct formation at 10 uM after 30 mins by HPLC/UV/MS analysis; format: ADME, Microsome; conditions: 0.5 h; in short: as §2
[14] = Drug metabolism in bile duct cannulated Sprague-Dawley rat assessed as GSH adduct formation in bile at 20 mg/kg, po after 24 hrs by HPLC/UV/MS analysis; format: ADME, organism-based; set-up: dose 20 mg/kg, route oral; conditions: in vivo
In short: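 Male Sprague–Dawley bile duct cannulated rats (n = 3) dosed orally at 20 mg/kg in PEG/ethanol 90:10; vehicle-dosed controls (n = 3). Bile and urine pooled over 0–24 h, acetonitrile-precipitated and profiled by HPLC/UV/MS (Hydro-RP column, PDA 200–550 nm, positive-ion full and data-dependent scans).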

[15] = tested on: Rattus norvegicus; test: Total plasma concentration in Sprague-Dawley rat at 1 mg/kg, po after 1 to 3 hrs by LC/MS/MS analysis; format: ADME, organism-based; set-up: dose 1 mg/kg, route oral; conditions: in vivo
[16] = tested on: Rattus norvegicus; test: Total plasma concentration in Sprague-Dawley rat at 3 mg/kg, po after 1 to 3 hrs by LC/MS/MS analysis; format: ADME, organism-based; set-up: dose 3 mg/kg, route oral; conditions: in vivo
[17] = tested on: Rattus norvegicus; test: Plasma free concentration in Sprague-Dawley rat at 1 mg/kg, po after 1 to 3 hrs by LC/MS/MS analysis; format: ADME, organism-based; set-up: dose 1 mg/kg, route oral; conditions: in vivo
[18] = tested on: Rattus norvegicus; test: Plasma free concentration in Sprague-Dawley rat at 1.8 mg/kg, po after 1 to 3 hrs by LC/MS/MS analysis; format: ADME, organism-based; set-up: dose 1.8 mg/kg, route oral; conditions: in vivo
[19] = tested on: Rattus norvegicus; test: Ex vivo receptor occupancy of CRF1 receptor in Sprague-Dawley rat brain parietal assessed as inhibition of [125I]sauvagine binding at 0.56 mg/kg, po after 90 mins by autoradiography; format: functional; conditions: 1.5 h
[20] = tested on: Rattus norvegicus; test: Ex vivo receptor occupancy of CRF1 receptor in Sprague-Dawley rat brain parietal assessed as inhibition of [125I]sauvagine binding at 1 mg/kg, po after 90 mins by autoradiography; format: functional; conditions: 1.5 h
[21] = tested on: Rattus norvegicus; test: Ex vivo receptor occupancy of CRF1 receptor in Sprague-Dawley rat brain parietal assessed as inhibition of [125I]sauvagine binding at 1.8 mg/kg, po after 90 mins by autoradiography; format: functional; conditions: 1.5 h
[22] = tested on: Rattus norvegicus; test: Anxiolytic activity in Sprague-Dawley rat assessed as decrease in exit latency at 0.56 mg/kg, po after 60 mins by defensive withdrawal test relative to control; format: functional; set-up: scale not given: the % may be the effect or the level left
In short: (§3)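 Rats placed in a darkened chamber within an open illuminated field; time to emerge measured 60 min after oral dosing (0.56–3 mg/kg), n = 8; percent decrease in exit latency versus vehicle-treated animals, p < 0.05 significance.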

[23] = tested on: Rattus norvegicus; test: Anxiolytic activity in Sprague-Dawley rat assessed as decrease in exit latency at 1.8 mg/kg, po after 60 mins by defensive withdrawal test relative to control; format: functional; set-up: scale not given: the % may be the effect or the level left; in short: as §3
[24] = Clearance in Beagle dog at 2 mg/kg, iv after 0.17 to 24 hrs by LC/MS/MS analysis; format: ADME, organism-based, Canis lupus familiaris; set-up: dose 2 mg/kg, route intravenous; conditions: in vivo
In short: (§4)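 Male beagle dogs (n = 4), 2 mg/kg iv in propylene glycol:ethanol 90:10 (v/v), 1 mL/kg infused over 5 min at 0.2 mL/kg/min; femoral vein blood at 0.17–24 h; plasma frozen at –20 °C, analysed by LC/MS/MS.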

[25] = Volume of distribution at steady state in Beagle dog at 2 mg/kg, iv after 0.17 to 24 hrs by LC/MS/MS analysis; format: ADME, organism-based, Canis lupus familiaris; set-up: dose 2 mg/kg, route intravenous; conditions: in vivo, read-out: Vdss
In short: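 Male beagle dogs (n = 4) given 2 mg/kg iv in propylene glycol:ethanol 90:10 (v/v), 1 mL/kg infused over 5 min at 0.2 mL/kg/min. Plasma stored at –20 °C and analysed by LC/MS/MS after acetonitrile precipitation.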

[26] = Half life in Beagle dog at 2 mg/kg, iv by LC/MS/MS analysis; format: ADME, organism-based, Canis lupus familiaris; set-up: dose 2 mg/kg, route intravenous; conditions: in vivo; in short: as §4
[27] = AUC in Beagle dog at 2 mg/kg, po dosed as […] after 0.25 to 24 hrs by LC/MS/MS analysis; format: ADME, organism-based, Canis lupus familiaris; set-up: time upper 24 hr, time lower 0.25 hr, dose 2 mg/kg, route oral; conditions: in vivo
[28] = Cmax in Beagle dog at 2 mg/kg, po dosed as aqueous suspension of 1% polysorbate 80 in 0.5% methylcellulose after 2 to 4 hrs by LC/MS/MS analysis; format: ADME, organism-based, Canis lupus familiaris; set-up: dose 2 mg/kg, route oral; conditions: in vivo
[29] = Oral bioavailability in Beagle dog at 2 mg/kg dosed as aqueous suspension of 1% polysorbate 80 in 0.5% methylcellulose after 0.25 to 24 hrs by LC/MS/MS analysis; format: ADME, organism-based, Canis lupus familiaris; conditions: in vivo
[30] = tested on: Rattus norvegicus; test: Ex vivo receptor occupancy of CRF1 receptor in po dosed Sprague-Dawley rat brain parietal assessed as inhibition of [125I]sauvagine binding after 90 mins by autoradiography; format: functional, organism-based
[31] = tested on: Rattus norvegicus; test: Toxicity in Sprague-Dawley rat at 175 mg/kg after 2 weeks; format: organism-based; set-up: dose 175 mg/kg; conditions: in vivo, 336 h
[32] = tested on: Rattus norvegicus; test: Neurotoxicity in Sprague-Dawley rat assessed as alteration of motor coordination up to 60 mg/kg by rotarod test; format: toxicity, organism-based; set-up: dose 60 mg/kg; conditions: in vivo

## COC[C@H](C1CC1)n1cc(C#N)nc(Nc2cc(C)c(OC(F)F)nc2C)c1=O
[1]
  clearance: 29 mL/min/kg
[2]
  Vd: 11 L/kg
[3]
  half-life: 9.3 h
[4]
  Cmax: 860 nM
[5]
  bioavailability: 66%
[6]
  logD: 3.9
[7]
  solubility: 3 µg/mL (≈ 7.4 µM)
[8]
  pKa: < 2
[9]
  solubility: 15 µg/mL (≈ 37 µM)
[10]
  solubility: 7.4 µg/mL (≈ 18.3 µM)
[11]
  Activity: 1%
[12]
  remaining at 0.5 h, 10 µM: 82%
[13]
  Activity: 3%
[14]
  Activity: 0.1%
[15]
  concentration: 45 nM
[16]
  concentration: 140 nM
[17]
  Cp(f): 1.6 nM
[18]
  Cp(f): 2.9 nM
[19]
  inhibition in vivo at 0.56 mg/kg: 39%
[20]
  inhibition in vivo at 1 mg/kg: 43%
[21]
  inhibition in vivo at 1.8 mg/kg: 71%
[22]
  Activity: 7%
[23]
  Activity: 60%
[24]
  clearance: 7.3 mL/min/kg
[25]
  Vd: 13 L/kg
[26]
  half-life: 30 h
[27]
  AUC: 7.6 µM·h
[28]
  Cmax: 880 nM
[29]
  bioavailability: 53%
[30]
  Activity: Dose-dependent effect
[31]
  Activity: Non-toxic
[32]
  Activity: Non-toxic
